CAL PDZ FP-1: inhibitors of human CAL PDZ peptide binding. purified CAL PDZ, TMR-peptide fluorescence polarization, 1 h. inhibition, % at 24.9 µM. actives 0.92% (n = 300,000). AID 602252;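 active means mean inhibition of at least 30% with at least half of replicates also reaching 30%; inconclusive means no clear call, values can overlap the other calls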;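 further: 0% = DMSO neutral control and 100% = excess unlabeled competitor peptide PRC23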
CAL PDZ FP-2: blocks peptide binding to human CAL PDZ domain | Q9HD26 | purified CAL PDZ, TMR-peptide fluorescence polarization, 1 h | inhibition, % at 20 µM | actives 0.02% (n = 330,000) | AID 504414;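 active means highest replicate inhibition of at least 40%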;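 further: plate controls were DMSO neutral control wells for no effect and unlabeled competitor peptide control wells for full effect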
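material = purified tagged CAL PDZ domain construct (CerCALP) | buffer or medium = sodium phosphate/NaCl buffer pH 7.4 with TCEP, IgG, Thesit | reagent = TMR-labelled reporter peptide T*-PRC34 bound in PDZ groove | incubation = 1 h room-temperature incubation prior to read | measured by = fluorescence polarization (mP) | evaluation = percent inhibition from loss of millipolarization | control set = unlabelled peptide and DMSO controls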
PKA-R2B act: activates the human PKA-R2B holoenzyme complex | PKA-R2B holoenzyme dissociation, Cy5-IP20 fluorescence polarization; R2B truncated from residue 108, S112A mutant; 0% DMSO only, 100% 113 µM cGMP | P22694+P31323 | actives 0.079% (n = 340,000) | activation, % at 11.4 µM;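 active means activation above a cutoff set at the mean over all compounds plus 3 SD, cut at about 18% in these data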;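 further: higher means more holoenzyme dissociation and a rise in polarization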
dFosB activator: enhances mouse delta FosB homodimer DNA binding. purified delta FosB, TAMRA-CDK5 oligo fluorescence polarization; percent of positive-control signal above neutral wells. activation, % at 25 µM. actives 0.99% (n = 340,000). AID 493131;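 active means mean activation above about 17%, with every replicate also reaching it, limit read from the data, passing the limit was not always enough; inconclusive means only one of the two conditions met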
NTR1 ag: activates human neurotensin receptor 1 | NTR1-U2OS beta-arrestin-GFP spot imaging, agonist mode | AID 493036 | actives 0.17% (n = 330,000) | P30989 | activation, % at 20 µM;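 active means activation at or above 40% of the spot to cytoplasm intensity ratio, with at least 20 cells analyzed; inconclusive means wells under 20 cells, flagged as cytotoxic or low count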;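 further: 0% = DMSO without peptide and 100% = 100 nM NTR1 peptide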
Target sequence (P30989 whole entry, looked up): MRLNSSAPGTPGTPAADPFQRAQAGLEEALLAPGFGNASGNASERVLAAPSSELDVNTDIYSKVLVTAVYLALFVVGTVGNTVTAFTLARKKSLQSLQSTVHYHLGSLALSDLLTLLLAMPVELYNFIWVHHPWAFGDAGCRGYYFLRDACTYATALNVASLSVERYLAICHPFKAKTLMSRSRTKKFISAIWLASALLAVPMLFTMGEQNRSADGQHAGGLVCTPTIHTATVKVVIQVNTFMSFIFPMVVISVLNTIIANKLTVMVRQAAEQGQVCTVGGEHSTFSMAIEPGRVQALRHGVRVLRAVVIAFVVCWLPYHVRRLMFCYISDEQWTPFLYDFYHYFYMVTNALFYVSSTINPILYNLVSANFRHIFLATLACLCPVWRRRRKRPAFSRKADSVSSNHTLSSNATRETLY
PKA-R1A act: PKA-R1A complex activation; P00514+P68181; PKA-R1A dissociation, Cy5-IP20 fluorescence polarization; scaled: DMSO 0%, 113 µM cGMP 100%; activation, % at 11.4 µM; actives 0.083% (n = 340,000);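 active means percent activation above the mean of all tested compounds plus 3 SD, cut at about 19% in these data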;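 further: higher means more PKAc released from R1A so a rise in polarization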
An asterisk follows results filed as active; ? = inconclusive; nt = not tested or not shown; + = active, no number. Shown are actives, neighbours in structure and some others; about 2% of the full set was active somewhere.

SMILES | CAL PDZ FP-1 | CAL PDZ FP-2 | PKA-R2B act | dFosB activator | NTR1 ag | PKA-R1A act
C/C(CC(=O)Nc1ccccc1Br)=N\NC(=O)C(=O)N1CCCC1 | 108.0* | -0.4 | 11.4 | 0.7 | 2.1 | -8.0
Cc1ccc(S(=O)(=O)Nc2cccc(-n3cnnn3)c2)cc1 | 53.4* | 0.1 | -1.5 | -4.9 | 0.2 | 6.8
Cc1ccc(NC(=S)N(CCCN2CCCC2)Cc2cccn2Cc2ccc(Cl)cc2)cc1Cl | -7.3 | -2.6 | 1.1 | 69.5* | 13.2 | -0.8
CCOc1ccc(OCC)c(NC(=O)C2CCCN(S(=O)(=O)c3c(C)noc3C)C2)c1 (centres undefined) | 32.6* | -4.9 | -0.6 | -2.7 | 2.3 | 8.3
Nc1ccc2ncccc2c1N | -2.5 | 0.1 | -19.0 | -5.1 | nt | -4.6
CC1=CC(=C(C#N)C#N)C=C(C)N1CCN1CCNCC1 | -3.0 | -0.5 | 0.3 | 18.6* | -1.3 | 4.8
CCOC(=O)N1CCC(=C(C#N)C(=O)Nc2cc(OC)ccc2OC)CC1 | 30.8* | -0.1 | 4.4 | -0.5 | -0.4 | -1.9
N#CC(C#N)=Cc1c(N2CCN(c3ccccc3)CC2)nc2ccccn2c1=O | 47.9* | -1.1 | -0.5 | 2.6 | 2.9 | -5.9
CCCC(=O)Nc1c(-c2cccc(OC)c2)c(=O)c2ccccc2n1C | -1.4 | -0.3 | -6.8 | 0.2 | -2.1 | -9.8
COc1cc(/C=N/NC(=O)c2ccncc2)ccc1OCCN1CCCCC1 | -4.1 | -0.1 | -4.3 | -8.2 | 3.1 | -15.9
COC(=O)C(Cc1ccccc1)NC(=O)C(CC(C)C)NC(=O)OC(C)(C)C (centres undefined) | -2.2 | -1.4 | -18.3 | -5.8 | 1.1 | -6.8
CCc1noc(C)c1C(=O)N1CCCC(CCC(=O)NCc2ccc(F)c(F)c2)C1 (centres undefined) | 71.1* | 21.7 | 4.6 | 7.3 | 0.6 | 0.7
COc1ccccc1CNS(=O)(=O)c1ccc(N2CCCC2)cc1Br | -2.3 | 0.6 | -2.5 | -9.3 | 0.8 | -4.5
COc1ccc2cc(C[C@@H]3CC[C@@H](CO)O3)ccc2c1 | 0.0 | 0.6 | -2.9 | 6.0 | -0.2 | -4.7
O=C(Nc1cccc(O)c1)c1cccc(C(=O)Nc2cccc(O)c2)c1 | -4.2 | -3.4 | -0.8 | -5.9 | -2.2 | 4.6
COC(=O)c1cc2ccccc2c(-c2c(OC)c(C(=O)OC)cc3ccccc23)c1OC | -3.6 | -0.2 | -12.2 | -14.6 | 1.4 | 5.7
O=C(NC(=S)NC1CCCCC1)c1ccc(F)cc1 | 44.0* | -1.0 | -8.7 | -8.5 | 1.7 | 1.1
CCCCn1c(N)c(N(C(=O)CSc2nncn2-c2ccccc2C)C2CCCC2)c(=O)[nH]c1=O | nt | 1.0 | -3.2 | -8.0 | nt | -10.7
COc1ccccc1C(=O)N(CCN(C)C)c1nc2cc(C)cc(C)c2s1 | -3.6 | -2.9 | 0.8 | -0.8 | 1.9 | 2.2
Cn1cc(CNC(=O)C2CCC(=O)N(Cc3ccccc3F)C2)cn1 (centres undefined) | -2.9 | -0.7 | -6.3 | -3.6 | 1.0 | -5.0
CCC1CCCCN1CCCNC(=O)C1CCC(=O)N1Cc1ccc(C)cc1 (centres undefined) | 3.9 | 0.7 | -4.0 | 16.2* | -0.5 | 4.5
CNC(=O)Cn1nc(C)c(S(=O)(=O)N2CCOCC2)c1C | 49.9* | -0.9 | -6.3 | 5.1 | 3.4 | 5.0
CC1CCN(Cc2c(C(=O)N/N=C/c3ccccc3O)nnn2-c2nonc2N)CC1 | -2.9 | -0.9 | 6.5 | 20.9* | -0.9 | -5.2
O=C(Nc1cccc(Cl)c1)N1CCN(Cc2ccccc2)CC1 | -0.3 | 0.4 | 11.4 | 9.2 | 1.6 | -0.9
COc1ccc(CC(=O)NCC2CCCN(Cc3ccc(OC(F)(F)F)cc3)C2)cc1 (centres undefined) | 63.4* | -4.0 | 8.9 | -5.3 | -0.6 | -1.6
SMILES | CAL PDZ FP-1 | CAL PDZ FP-2 | PKA-R2B act | dFosB activator | NTR1 ag | PKA-R1A act
COc1ccc(OC)c(Nc2nc(NCCCN(C)C)nc(N)c2[N+](=O)[O-])c1 | nt | 0.2 | -9.3 | 24.3* | 16.9 | 1.7
COc1ccccc1-c1ccc(SCc2ccc(C)cc2)nn1 | 1.2 | -2.3 | -1.5 | -1.9 | 6.3 | 2.8
CC(O)CNc1ncnc2cc(-c3ccc(F)cc3)sc12 (centres undefined) | -3.3 | -4.0 | -6.6 | -54.0 | 0.7 | -5.8
CC1(C)CC(=O)C(C=NCCN2CCNC2=O)=C(O)C1 | 52.2* | 0.3 | -13.6 | 4.3 | 1.8 | 4.6
COc1ccc(NC(=O)CNC(=O)C2CCCCC2)cc1 | 52.6* | 0.8 | -3.6 | -2.5 | 1.0 | -2.7
CSc1ccc(C(=O)N2CCC(n3nccc3NC(=O)C3CC3)CC2)cc1 | -5.6 | 0.9 | -4.5 | -0.5 | 0.3 | -8.6
Cc1cc(C)cc(NC(=O)Nc2ccc(-n3ccc(C(F)(F)F)n3)cc2)c1 | 7.4 | 0.1 | -2.9 | 13.8 | 5.1 | -3.9
O=C(N/C(=C\c1ccc(Cl)cc1)C(=O)N1CCCCC1)c1ccco1 | 82.3* | -1.4 | -0.5 | -3.2 | 1.2 | -3.5
COc1ccccc1CNC(=O)C(NS(=O)(=O)c1ccc2c(c1)OCCO2)C(C)C (centres undefined) | -5.2 | -0.1 | -2.4 | 28.2* | 0.1 | -16.3
Cc1nnn(-c2nonc2N)c1C(=O)N/N=C/c1cccc2ccccc12 | -1.7 | -2.5 | 3.4 | 9.0 | 1.3 | 10.9
O=C(Nc1cccc2ccccc12)c1ccccc1 | -4.8 | -0.5 | 3.4 | 2.8 | -1.2 | -6.8
CCN(CC)CCn1c2ccccc2c2cnc(N=CN(C)C)c(C#N)c21 | -4.1 | 0.2 | -2.4 | 29.4* | -1.1 | -13.1
O=C(COc1ccc2cc(Br)ccc2c1)N1CCOCC1 | 102.5* | -1.3 | -7.4 | -6.4 | -2.0 | -9.3
COc1ccc(NC(=O)CC(CC(=O)O)c2cc(OC)c(OC)c(OC)c2)cc1 (centres undefined) | 59.4* | 0.1 | -10.5 | 8.7 | 2.0 | 9.9
COc1ccccc1CNC(=O)COC(=O)c1cccnc1SCC(=O)NCc1ccccc1OC | 83.3* | -5.8 | 0.3 | 40.5* | -0.8 | 2.3
Cc1cc(N/N=C/c2ccc3c(c2)OCO3)nc2ccccc12 | -5.1 | 0.7 | 0.6 | 60.7* | 31.5 | -2.8
Cc1cccc(OCCCn2c(CO)nc3ccccc32)c1 | 88.7* | nt | -3.6 | -3.9 | 1.4 | -3.0
COc1ccc(C2CC(=O)Oc3cc(O)cc(O)c32)cc1 (centres undefined) | -8.9 | -1.0 | 2.8 | -7.4 | -1.8 | -8.5
Cc1ccc(-n2c(C)cc(C3N=C(N)Nc4nc5ccccc5n43)c2C)c(C)c1 (centres undefined) | -0.9 | -0.7 | 5.5 | 64.6* | 19.4 | 0.0

Screening data: PubChem BioAssay, several laboratories
